{"data": "Results collected from several papers", "target": "LIM domain kinase 1 (LIMK1, Homo sapiens, UniProt P53667)", "note": "Protocols differ between the studies behind these lines."}
{"Structure (SMILES)": "O=C(Nc1cnn(-c2csc(C(=O)NC3COC3)c2)c1)Nc1c(F)cccc1Cl", "test": "enzyme activity, inhibitor", "conditions": "5 µM", "quantity": "remaining activity", "value": "104%"}
{"Structure (SMILES)": "CC(C)(O)[C@H]1CC[C@H](Nc2ccc3ncc(-c4cccc(C(F)(F)F)c4)n3n2)CC1", "test": "enzyme activity, inhibitor", "conditions": "1 µM", "quantity": "remaining activity", "value": "76.3%"}
{"Structure (SMILES)": "Cc1cnc(NC2CCOCC2)nc1-n1cnc(C(=O)NC(CN)c2cc(F)cc(Cl)c2)c1 (centres unmarked)", "test": "enzyme activity, inhibitor, radiometric", "conditions": "1 µM", "quantity": "remaining activity", "value": "64%"}
{"Structure (SMILES)": "CCOC(=O)c1cc2cc(-c3cc(C(=O)NCc4ccc(C(=O)O)cc4)nn3C)ccc2[nH]1", "test": "cell-free assay, competition with immobilised ligand", "conditions": "0.1 µM", "quantity": "remaining binding", "value": "100%"}
{"Structure (SMILES)": "CCN(CC)c1ccc(C2=NNC(=O)CC2C)cc1[N+](=O)[O-] (centres unmarked)", "test": "enzyme activity, inhibitor", "conditions": "10 µM", "quantity": "remaining activity", "value": "93%"}
{"Structure (SMILES)": "O=C(Nc1cccnn1)N1CC(C/C=C/c2cncc(Oc3ccc(C(F)(F)F)cn3)n2)C1", "test": "cell-free assay, competition with immobilised ligand", "conditions": "1 µM", "quantity": "remaining binding", "value": "88%"}
{"Structure (SMILES)": "CCN(CC)CCNC(=O)c1c(C)[nH]c(/C=C2\\C(=O)Nc3ccc(F)cc32)c1C", "test": "enzyme activity, inhibitor", "conditions": "10 µM", "quantity": "inhibition", "value": "39%"}
{"Structure (SMILES)": "C[C@@H]1CCN(C(=O)CC#N)C[C@@H]1N(C)c1ncnc2[nH]ccc12", "test": "cell-free assay, inhibitor", "conditions": "0.5 µM", "quantity": "remaining signal", "value": "82%"}
{"Structure (SMILES)": "CSc1cccnc1N1CCN(Cc2nc3ccccc3[nH]2)CC1", "test": "cell-free assay, competition with immobilised ligand", "conditions": "1 µM", "quantity": "remaining binding", "value": "100%"}
{"Structure (SMILES)": "Cc1sc(C(=O)NC2COC2)cc1-n1cc(NC(=O)Nc2c(F)cccc2Cl)cn1", "test": "enzyme activity, inhibitor", "conditions": "10 µM", "quantity": "remaining activity", "value": "105%"}
{"Structure (SMILES)": "O=C(O)[C@@H]1[C@@H](Cn2nnc3ccccc3c2=O)CC[C@H]1C(=O)c1ccc(OCCC2CCOCC2)cc1", "test": "cell-free assay, competition with immobilised ligand", "conditions": "1 µM", "quantity": "remaining binding", "value": "100%"}
{"Structure (SMILES)": "Nc1nc(Nc2ccc(S(N)(=O)=O)cc2)nn1C(=O)c1c(F)cccc1F", "test": "cell-free assay", "conditions": "0.5 µM", "quantity": "remaining signal", "value": "16.6%"}
{"Structure (SMILES)": "COc1cc(Cl)c(C(=O)N[C@@H](CN[C@H]2CC[C@@H](N)CC2)Cc2ccc(C#N)cc2)cc1-c1ccc(CN[C@H](C)c2ccc(C)cc2)o1", "test": "enzyme activity, inhibitor", "conditions": "1 µM", "quantity": "remaining activity", "value": "100%"}
{"Structure (SMILES)": "CN([C@@H]1CCc2c(CC(=O)O)c3ccccc3n2C1)S(=O)(=O)c1ccc(F)cc1", "test": "cell-free assay, competition with immobilised ligand", "conditions": "1 µM", "quantity": "remaining binding", "value": "100%"}
{"Structure (SMILES)": "CC(C)(C)c1nc(-c2cccc(NS(=O)(=O)c3c(F)cccc3F)c2F)c(-c2ccnc(N)n2)s1", "test": "enzyme activity, inhibitor, radiometric", "conditions": "1 µM", "quantity": "remaining activity", "value": "98%"}
{"Structure (SMILES)": "O=C1Nc2ccc(Cl)cc2C1=Cc1cc(Cl)c(O)c(Cl)c1", "test": "cell-free assay", "conditions": "0.5 µM", "quantity": "remaining signal", "value": "83.7%"}
{"Structure (SMILES)": "CN1CCN(c2cnc3c(C4CCN(C(=O)c5ccc(OC(F)(F)F)cc5N)CC4)ncnc3c2)CC1", "test": "cell-free assay, competition with immobilised ligand", "conditions": "1 µM", "quantity": "remaining binding", "value": "100%"}
{"Structure (SMILES)": "Cn1cnc(Br)c1C1=CN(c2ncnc3[nH]cnc23)CCS1", "test": "enzyme activity, inhibitor, radiometric", "conditions": "2 µM", "quantity": "inhibition", "value": "82.8%"}
{"Structure (SMILES)": "CNC(=O)c1cc(Oc2ccc(NC(=O)Nc3ccc(Cl)c(C(F)(F)F)c3)cc2)ccn1", "test": "enzyme activity, inhibitor", "conditions": "0.3 µM", "quantity": "inhibition", "value": "29%"}
{"Structure (SMILES)": "Oc1ccc(-c2nc(-c3ccncc3)c(-c3ccc(F)cc3)[nH]2)cc1", "test": "cell-free assay", "conditions": "0.5 µM", "quantity": "remaining signal", "value": "91.4%"}
